In ChEMBL document CHEMBL1126647, “Fluorine-18-labeled progestin ketals: synthesis and target tissue uptake selectivity of potential imaging agents for receptor-positive breast tumors” (J Med Chem, 1993):

Tests used:
[1] = molecular target: T1, Mineralocorticoid receptor (Rattus norvegicus) (UniProt P22199); experiment: Relative binding affinity (RBA) for mineralocorticoid receptor compared to aldosterone
T1 sequence (whole entry): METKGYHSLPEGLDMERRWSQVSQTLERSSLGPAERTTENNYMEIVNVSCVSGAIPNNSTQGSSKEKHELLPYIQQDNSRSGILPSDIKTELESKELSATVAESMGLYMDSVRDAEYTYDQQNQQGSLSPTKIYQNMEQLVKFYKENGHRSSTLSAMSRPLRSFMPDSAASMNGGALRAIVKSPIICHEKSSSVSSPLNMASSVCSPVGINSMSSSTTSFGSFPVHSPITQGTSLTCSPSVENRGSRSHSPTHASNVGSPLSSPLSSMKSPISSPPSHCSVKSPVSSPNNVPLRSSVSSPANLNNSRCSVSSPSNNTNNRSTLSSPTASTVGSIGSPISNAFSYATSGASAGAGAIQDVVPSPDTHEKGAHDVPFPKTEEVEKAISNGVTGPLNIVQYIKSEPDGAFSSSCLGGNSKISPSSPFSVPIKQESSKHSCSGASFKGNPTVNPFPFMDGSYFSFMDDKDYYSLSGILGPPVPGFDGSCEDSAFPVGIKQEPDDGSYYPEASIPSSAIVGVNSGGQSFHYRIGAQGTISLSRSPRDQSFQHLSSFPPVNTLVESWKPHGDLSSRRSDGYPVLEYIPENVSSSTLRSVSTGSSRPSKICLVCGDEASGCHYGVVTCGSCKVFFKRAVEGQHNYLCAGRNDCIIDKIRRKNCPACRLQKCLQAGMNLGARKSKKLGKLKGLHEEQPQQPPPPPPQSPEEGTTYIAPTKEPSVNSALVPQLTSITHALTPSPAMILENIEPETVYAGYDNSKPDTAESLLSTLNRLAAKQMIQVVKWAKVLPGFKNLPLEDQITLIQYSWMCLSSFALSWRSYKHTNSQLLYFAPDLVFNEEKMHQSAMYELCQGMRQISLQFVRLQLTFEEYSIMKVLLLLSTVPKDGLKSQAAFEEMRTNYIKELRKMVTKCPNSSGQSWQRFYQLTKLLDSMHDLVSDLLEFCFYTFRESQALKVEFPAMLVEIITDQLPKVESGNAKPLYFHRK

[2] = molecular target: T2, Progesterone receptor (Rattus norvegicus) (UniProt Q63449); experiment: Tissue distribution in uterus/blood 1 hr after [18F]4 injection into estrogen-primed immature rats at low dose; format: functional, tissue-based
T2 sequence (whole entry): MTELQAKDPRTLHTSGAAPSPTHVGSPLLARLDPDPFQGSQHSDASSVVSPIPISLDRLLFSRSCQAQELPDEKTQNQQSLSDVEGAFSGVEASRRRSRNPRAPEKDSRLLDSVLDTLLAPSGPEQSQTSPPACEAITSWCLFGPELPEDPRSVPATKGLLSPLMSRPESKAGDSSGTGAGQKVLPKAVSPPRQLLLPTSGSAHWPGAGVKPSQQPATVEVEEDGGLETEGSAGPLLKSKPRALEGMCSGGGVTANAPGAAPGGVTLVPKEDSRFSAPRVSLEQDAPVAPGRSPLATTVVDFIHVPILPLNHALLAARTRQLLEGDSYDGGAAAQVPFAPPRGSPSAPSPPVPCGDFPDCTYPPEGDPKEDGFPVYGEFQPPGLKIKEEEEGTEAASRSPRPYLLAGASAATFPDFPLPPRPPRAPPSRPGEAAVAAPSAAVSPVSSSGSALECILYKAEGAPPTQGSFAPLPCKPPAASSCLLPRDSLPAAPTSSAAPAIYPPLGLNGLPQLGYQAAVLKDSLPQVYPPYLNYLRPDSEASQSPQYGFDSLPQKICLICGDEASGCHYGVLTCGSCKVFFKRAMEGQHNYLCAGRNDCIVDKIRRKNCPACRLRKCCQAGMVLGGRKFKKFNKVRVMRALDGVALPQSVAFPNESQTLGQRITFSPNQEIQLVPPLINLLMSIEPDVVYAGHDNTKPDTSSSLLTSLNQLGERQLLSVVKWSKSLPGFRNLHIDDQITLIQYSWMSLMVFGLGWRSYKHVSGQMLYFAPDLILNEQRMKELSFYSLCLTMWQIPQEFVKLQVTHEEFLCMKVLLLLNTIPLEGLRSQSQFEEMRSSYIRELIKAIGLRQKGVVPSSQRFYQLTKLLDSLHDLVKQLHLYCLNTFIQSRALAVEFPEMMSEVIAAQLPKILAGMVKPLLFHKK
Summary of the method: (§1)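 Estrogen-primed immature female Sprague-Dawley rats (estradiol 5 μg s.c. daily ×2, used 24 h later) were given a reduced tracer dose of 30 μCi in 0.04 mL 10% ethanol/saline, tail vein iv, under ether. Decapitated at 1 h; organs weighed and gamma-counted. Results as %ID/g or uterus/tissue ratio, mean ± SD, n = 5.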

[3] = molecular target: T2, Progesterone receptor (Rattus norvegicus); experiment: Tissue distribution in uterus/muscle 1 hr after [18F]4 injection into estrogen-primed immature rats at normal dose; format: functional, tissue-based
Summary of the method: (§2)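 Female Sprague-Dawley rats, 23 days old, primed with estradiol 5 μg s.c. in 20% ethanol/sunflower oil on two days and used 24 h later. Under ether, they received 51 μCi tracer (30 Ci/mmol) iv via the tail vein in 0.1 mL 10% ethanol/saline. Killed by decapitation at 1 h; tissues weighed and gamma-counted. Results as %ID/g or tissue ratios, mean ± SD, n = 5.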

[4] = molecular target: T2, Progesterone receptor (Rattus norvegicus); experiment: Tissue distribution in brain 1 hr after [18F]-4 injection into estrogen-primed immature rats at low dose; format: functional, tissue-based; summary of the method: as §1
[5] = molecular target: T2, Progesterone receptor (Rattus norvegicus); experiment: Tissue distribution in kidney 1 hr after [18F]4 injection into estrogen-primed immature rats at normal dose; format: functional, tissue-based; summary of the method: as §2
[6] = molecular target: T2, Progesterone receptor (Rattus norvegicus); experiment: Tissue distribution in fat 1 hr after [18F]4 injection into estrogen-primed immature rats at low dose; format: functional, tissue-based; conditions: Adipose tissue; summary of the method: as §1
[7] = molecular target: T2, Progesterone receptor (Rattus norvegicus); experiment: Tissue distribution in uterus 3 hr after [18F]4 injection into estrogen-primed immature rats; format: functional, tissue-based
Summary of the method: (§3)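 Immature female Sprague-Dawley rats, estradiol-primed (5 μg s.c. in 20% ethanol/sunflower oil, two successive days, used 24 h later). Tracer (30 Ci/mmol) in 10% ethanol/saline was injected iv into the tail vein under ether anesthesia. Animals were decapitated 3 h postinjection; organs weighed and gamma-counted. %ID/g, mean ± SD, n = 5.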

[8] = molecular target: T2, Progesterone receptor (Rattus norvegicus); experiment: Relative binding affinity for progesterone receptor compared to R5020
[9] = molecular target: T2, Progesterone receptor (Rattus norvegicus); experiment: Tissue distribution in muscle 1 hr after [18F]4 injection into estrogen-primed immature rats at low dose; format: functional, tissue-based; summary of the method: as §1
[10] = molecular target: T2, Progesterone receptor (Rattus norvegicus); experiment: Tissue distribution in muscle 1 hr after [18F]4 injection into estrogen-primed immature rats at normal dose; format: functional, tissue-based; summary of the method: as §2
[11] = molecular target: T2, Progesterone receptor (Rattus norvegicus); experiment: Tissue distribution in brain 1 hr after [18F]-4 injection into estrogen-primed immature rats co-injected with uterine uptake blocker (ORG 2058); format: functional, tissue-based
Summary of the method: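 Blocking group: estrogen-primed immature female Sprague-Dawley rats (estradiol 5 μg s.c. ×2 days, used 24 h later). ORG 2058 18 μg was co-injected with the tracer dose iv via tail vein, 0.2 mL injection volume in 10% ethanol/saline. Killed 1 h later; tissues weighed and gamma-counted. Results as %ID/g or ratios, mean ± SD, n = 5.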

[12] = molecular target: T2, Progesterone receptor (Rattus norvegicus); experiment: Tissue distribution in liver 3 hr after [18F]-4 injection into estrogen-primed immature rats; format: functional, tissue-based; summary of the method: as §3
[13] = molecular target: T2, Progesterone receptor (Rattus norvegicus); experiment: Tissue distribution in blood 3 hr after [18F]-4 injection into estrogen-primed immature rats; format: functional, tissue-based; summary of the method: as §3

relative binding affinity (RBA) [1]	uterus/blood ratio [2]	uterus/muscle ratio [3]	Injected dose/g [4]	Injected dose/g [5]	Injected dose/g [6]	Injected dose/g [7]	relative binding affinity (RBA) [8]	Injected dose/g [9]	Injected dose/g [10]	Injected dose/g [11]	Injected dose/g [12]	Injected dose/g [13]	SMILES
6	6.34	3.85	0.57%	2.18%	5.39%	2.13%	53	0.82%	0.82%	0.55%	1.93%	0.28%	CC(=O)[C@@]12O[C@](C)(c3ccc(F)cc3)O[C@@H]1CC1C3CCC4=CC(=O)CC[C@]4(C)C3CC[C@@]12C (stereo partly specified)
140	14.5	8.2	0.39%	1.42%	3.78%	3.86%	240	0.464%	0.44%	0.28%	1.36%	0.1%	C[C@@]1(c2ccc(F)cc2)O[C@@H]2CC3C4CCC5=CC(=O)CC[C@@H]5C4CC[C@]3(C)[C@]2(C(=O)CO)O1 (stereo partly specified)
